Source: PubChem (several laboratories)
Yeast life ext – compounds extending yeast replicative lifespan, primary screen, S. cerevisiae, OD615 | S. cerevisiae growth with nicotinamide; deaD strain in restrictive glucose medium | inhibition of the nicotinamide effect, % at 10 µM | 0.68% of 130,000 active;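 active = inhibition above a set limit, placed 3 SD over the median of all compounds, cut at about 26% in these data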
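Test system – modified budding yeast, DeaD strain · Compound – single dose 10 µM compound, 0.25% DMSO · Times – culture preincubation 4 h, compound exposure 48 h, both 30 °C · Detection – optical density (absorbance) at 615 nm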
Measles CPE – compounds protecting cells from measles virus cytopathic effect, primary screen, measles RdRp inhibitor project, single point, MLSMR library, absorbance. protection (pct of control), % at 4 µM. 1.5% of 140,000 active. AID 841, 2007. Measles virus-infected cells, CPE protection; in the data active = protection mostly above about 24%, no sharp cut-off; inactive = mostly below about 26%
RAM network inh – inhibitors of the yeast RAM network, primary screen, dse1pr::URA3 reporter, 5-FOA selection | inhibition, % at 50 µM | 1.8% of 190,000 active | S. cerevisiae dse1pr::URA3 reporter, 5-FOA growth OD615, 2 d; analog-sensitive cbk1-as2 kinase mutant strain;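 active = inhibition above a set limit, 3 SD over mean compound inhibition, cut at about 8.4% in these data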;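 note: inhibition rescues growth on 5-FOA so higher OD means more RAM inhibition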
BB579 growth dn – growth inhibitors of yeast BB579 in restrictive medium, primary screen, yeast lifespan-shortening project, S. cerevisiae; 0.51% of 140,000 active; OD615, 48 h; inhibition, % at 10 µM; AID 804, 2007;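 active = inhibition above a set limit, 3 SD over the mean compound inhibition, cut at about 44% in these data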
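Test system: Saccharomyces cerevisiae DeaD strain BB579, replicative lifespan model yeast | Buffer or medium: Restrictive CSMM-D medium | Doses: One dose, 10 µM compound with 0.25% DMSO | Incubation: 48 h exposure, 30 °C | Detection: Culture absorbance at 615 nm | Control set: Amphotericin B at 10 µg/mL as positive control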
Numbers stand for hits; 0 = inactive; - = no result shown. Rows were chosen to be rich in hits. Some 3.6% of all compounds tested hit in one or more screens of this group.

SMILES	Yeast life ext	Measles CPE	RAM network inh	BB579 growth dn
CCCc1ccc(Oc2cn[nH]c2-c2ccc(O)cc2O)cc1	0	0	0	0
O=C(NCc1ccc(Cl)cc1)C1CCN(S(=O)(=O)N2CCOCC2)CC1	-	-	0	-
Cc1cc(NC(=O)CS(=O)(=O)Cc2ccccc2)no1	-	-	0	-
COc1ccccc1N1CCN(Cc2cccs2)CC1	0	95.9	0	0
O=C(Oc1c(CN2CCOCC2)cc(Cl)c2cccnc12)c1ccc(F)cc1	28.5	0	0	0
CCc1cc(C(=O)c2ccc(C)cc2)c(NC(=O)CCl)s1	0	0	9.2	0
CC(C)C[C@H](NC(=O)Nc1cccc(Br)c1)C(=O)O	0	63	0	0
C=CCn1c(SCC(=O)OCC)nc2cc(C(=O)NCc3ccco3)ccc2c1=O	0	0	0	0
NS(=O)(=O)c1ccc(CNC(=S)NC2CC2)cc1	-	-	0	-
Cc1cc(C(=O)Cn2cncn2)c(C)n1CCc1ccc(F)cc1	0	68	0	0
O=C(OC(C(=O)NCc1ccc2c(c1)OCO2)c1ccccc1F)c1ccco1 (configuration not stated)	0	0	0	0
Cc1nc(-c2ccccc2)sc1C(=O)O	-	-	0	-
Cn1c2c(c(=O)n(C)c1=O)C(c1ccc(Cl)cc1)C(C#N)=C(N)O2 (configuration not stated)	0	0	0	0
CCOC(=O)c1nn(-c2ccccc2F)c2nc(-c3ccco3)c(C#N)c(=O)n12	0	0	0	0
c1ccc(-n2cnc3cc(NCc4cccs4)ccc32)cc1	0	0	0	0
CCN(CC)C(=O)c1sc(NC(=O)C(Sc2ccccc2)c2ccccc2)c(C(=O)OC(C)C)c1C (configuration not stated)	0	0	9.6	0
COc1ccc(NC(=O)Cn2nnc(C(=O)NCc3ccccc3)c2N)c(OC)c1	-	-	0	-
CCn1c(SCC(=O)Nc2sc3c(c2C#N)CCCC3)nnc1-c1ccncc1	-	0	11	0
CCCCNC(=O)c1cc2ccccc2s1	-	-	0	-
Cc1nnc(SCC(=O)Nc2nc(C(C)(C)C)cs2)s1	0	54	0	0
Cc1cc(S(=O)(=O)NC2CCCCC2)ccc1-n1cnnn1	-	-	0	-
COc1ccc([C@H]2[C@H](C(=O)C(C)(C)C)N3N=Cc4ccccc4C3C23C(=O)OC(C)(C)OC3=O)cc1 (some centres not stated)	36.2	0	0	0
COc1ccccc1NC(=O)Cc1noc(CSc2cc(C)c3ccccc3n2)n1	0	0	0	0
Cc1cc(C)n(-c2ccc(C(=O)Nc3ccc4c(c3)OCO4)cc2)n1	0	0	0	0
O=S(=O)(NCC(Nc1ccc(Cl)cc1)c1ccccc1)c1ccc(Cl)cc1 (configuration not stated)	0	0	9.0	0
SMILES	Yeast life ext	Measles CPE	RAM network inh	BB579 growth dn
O=S(=O)(c1cccs1)N1CN(Cc2cccs2)c2nc3ccccc3nc21	0	0	8.6	0
Cc1nn(-c2ccc([N+](=O)[O-])cc2)c2c1C(c1ccc(OC(F)F)cc1)N1C(=N2)C(=O)Nc2ccccc21 (configuration not stated)	-	-	0	-
CC(C)C1OC(c2cccc(NC(=O)c3cccs3)c2)OCC1(C)C (configuration not stated)	-	-	9.3	-
CSc1nnc(-c2ccc(Cl)cc2Cl)o1	0	89	0	0
N/C(Cc1ccc(Cl)cc1Cl)=N\OC(=O)c1cccs1	0	0	0	100
CCCn1c2ccccc2c2cc(C(=O)O)ccc21	0	0	0	0
CCOC(=O)c1c(NC(=O)CSc2ccccc2C(=O)O)sc(C)c1C	-	-	0	-
Cc1ccccc1Nc1nnc(SCC(=O)Nc2ccccc2[N+](=O)[O-])s1	0	0	8.7	0
CC(=O)O[C@@H]1[C@@]2(C)O[C@H]2CC[C@]23O[C@H]2[C@H](OC3=O)C2=C(C)C(=O)O[C@@]21O	0	0	0	0
Cn1cc(Br)c(C(=O)Nc2nccs2)n1	0	32	0	0
COc1ccc(NS(=O)(=O)c2cc(NC(=O)[C@@H](NC(=O)c3ccccc3)C(C)C)ccc2C)cc1	0	0	8.6	0
CC(=O)n1nc(-c2ccc(Cl)cc2)nc1NCc1ccco1	0	0	0	0
CCc1ccccc1NC(=S)NCCSc1ccc(Cl)cc1	-	-	10	-
